{"source": "ChEMBL document CHEMBL2331221", "about": "“Potent elastase inhibitors from cyanobacteria: structural basis and mechanisms mediating cytoprotective and anti-inflammatory effects in bronchial epithelial cells” (J Med Chem, 2013)", "key": {"[1]": {"experiment": "Inhibition of porcine pancreatic elastase using Suc-AAA-pNa substrate incubated for 15 mins prior to substrate addition measured for 2 hrs", "parameters": "species or system Sus scrofa", "procedure,_shortened": "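Elastase preincubated with test compound (DMSO) in Tris-HCl pH 8.0 for 15 min at room temperature; N-succinyl-Ala-Ala-Ala-p-nitroanilide then added (2 mM stock in Tris-HCl pH 8.0). Absorbance at 405 nm recorded every 30 s; activity as initial slope, percent of uninhibited reaction.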"}, "[2]": {"target": "Tissue-type plasminogen activator (Homo sapiens) (UniProt P00750)", "sequence (P00750 36-562 limits assumed)": "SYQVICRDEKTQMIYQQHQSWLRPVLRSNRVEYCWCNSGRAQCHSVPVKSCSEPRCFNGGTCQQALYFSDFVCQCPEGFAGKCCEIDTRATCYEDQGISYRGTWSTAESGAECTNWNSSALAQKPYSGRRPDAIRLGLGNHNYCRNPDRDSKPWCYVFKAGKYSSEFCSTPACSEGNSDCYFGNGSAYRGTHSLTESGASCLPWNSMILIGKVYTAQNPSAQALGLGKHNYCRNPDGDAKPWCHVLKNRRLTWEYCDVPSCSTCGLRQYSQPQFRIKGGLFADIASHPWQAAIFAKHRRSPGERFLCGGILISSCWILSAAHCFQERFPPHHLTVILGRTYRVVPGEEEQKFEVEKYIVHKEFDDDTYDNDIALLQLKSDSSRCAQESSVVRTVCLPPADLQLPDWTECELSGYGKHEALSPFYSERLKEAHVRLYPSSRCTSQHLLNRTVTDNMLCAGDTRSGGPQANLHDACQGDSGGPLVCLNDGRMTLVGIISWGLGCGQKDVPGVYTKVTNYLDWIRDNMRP", "experiment": "Inhibition of tPA (unknown origin) using Z-GPR-AMC substrate assessed as residual activity at 10 uM incubated for 15 mins prior to substrate addition measured for 2 hrs", "procedure,_shortened": "(§1)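 Protease panel screen: enzyme and inhibitor preincubated 15 min in reaction buffer, then substrate added; reaction followed for 2 h and the initial linear part of the progress curve used for activity. Enzyme, substrate, buffer and detection details are given only in a supporting table.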"}, "[3]": {"target": "T1, Neutrophil elastase (Homo sapiens) (UniProt P08246)", "T1 sequence (whole entry)": "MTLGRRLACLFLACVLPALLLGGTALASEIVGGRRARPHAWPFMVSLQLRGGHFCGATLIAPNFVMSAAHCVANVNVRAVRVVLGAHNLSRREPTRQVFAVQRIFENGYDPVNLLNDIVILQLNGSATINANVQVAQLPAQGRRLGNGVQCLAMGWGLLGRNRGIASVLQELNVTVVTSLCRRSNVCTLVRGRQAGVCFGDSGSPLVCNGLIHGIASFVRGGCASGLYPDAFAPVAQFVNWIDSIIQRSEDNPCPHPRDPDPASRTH", "details": "10 uM"}, "[4]": {"target": "72 kDa type IV collagenase (Homo sapiens) (UniProt P08253)", "sequence (P08253 110-660 limits assumed)": "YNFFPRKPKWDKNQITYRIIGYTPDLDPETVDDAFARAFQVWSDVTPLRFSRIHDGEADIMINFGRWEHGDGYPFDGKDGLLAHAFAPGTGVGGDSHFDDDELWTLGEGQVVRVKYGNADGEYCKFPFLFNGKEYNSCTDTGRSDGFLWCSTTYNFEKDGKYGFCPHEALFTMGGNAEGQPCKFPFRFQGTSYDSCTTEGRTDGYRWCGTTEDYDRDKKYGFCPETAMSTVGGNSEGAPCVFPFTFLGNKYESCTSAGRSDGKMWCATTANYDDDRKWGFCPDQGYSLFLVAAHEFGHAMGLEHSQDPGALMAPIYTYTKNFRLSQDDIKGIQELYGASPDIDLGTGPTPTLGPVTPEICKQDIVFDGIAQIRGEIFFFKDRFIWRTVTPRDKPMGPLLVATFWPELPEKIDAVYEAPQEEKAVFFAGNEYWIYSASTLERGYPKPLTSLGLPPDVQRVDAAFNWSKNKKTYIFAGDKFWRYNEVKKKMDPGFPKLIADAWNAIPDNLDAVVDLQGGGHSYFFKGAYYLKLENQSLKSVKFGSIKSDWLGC", "experiment": "Inhibition of MMP2 (unknown origin) using (5-FAM/QXLTM) FRET peptide substrate assessed as residual activity at 10 uM incubated for 15 mins prior to substrate addition measured for 2 hrs", "procedure,_shortened": "(§2)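 Protease panel screen: enzyme and test inhibitor preincubated 15 min in the enzyme's reaction buffer, then substrate added. Reaction followed for 2 h, and activity was taken from the initial linear portion of the progress-curve slope. Enzyme, substrate, buffer and detection conditions for each target are given only in the paper's supporting table.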"}, "[5]": {"target": "T1, Neutrophil elastase (Homo sapiens)", "details": "10 uM", "remark": "listed apart in the source"}, "[6]": {"target": "Matrilysin (Homo sapiens) (UniProt P09237)", "sequence (P09237 whole entry)": "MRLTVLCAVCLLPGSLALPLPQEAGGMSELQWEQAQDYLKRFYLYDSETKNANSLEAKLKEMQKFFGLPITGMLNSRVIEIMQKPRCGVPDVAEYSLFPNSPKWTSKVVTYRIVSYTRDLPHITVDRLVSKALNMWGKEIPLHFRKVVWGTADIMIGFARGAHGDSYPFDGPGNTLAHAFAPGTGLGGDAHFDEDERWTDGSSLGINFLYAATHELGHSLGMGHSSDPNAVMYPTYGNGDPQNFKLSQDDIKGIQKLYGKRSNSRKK", "experiment": "Inhibition of MMP7 (unknown origin) using (5-FAM/QXLTM) FRET peptide substrate assessed as residual activity at 10 uM incubated for 15 mins prior to substrate addition measured for 2 hrs", "procedure,_shortened": "as §1"}, "[7]": {"target": "T1, Neutrophil elastase (Homo sapiens)", "details": "10 uM", "remark": "listed apart in the source"}, "[8]": {"target": "Coagulation factor X (Homo sapiens) (UniProt P00742)", "sequence (P00742 41-179 limits assumed)": "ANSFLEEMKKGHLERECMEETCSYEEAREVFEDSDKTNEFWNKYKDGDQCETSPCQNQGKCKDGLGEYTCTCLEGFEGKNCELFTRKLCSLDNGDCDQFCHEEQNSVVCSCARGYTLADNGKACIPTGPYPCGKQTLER", "sequence (P00742 235-488 limits assumed)": "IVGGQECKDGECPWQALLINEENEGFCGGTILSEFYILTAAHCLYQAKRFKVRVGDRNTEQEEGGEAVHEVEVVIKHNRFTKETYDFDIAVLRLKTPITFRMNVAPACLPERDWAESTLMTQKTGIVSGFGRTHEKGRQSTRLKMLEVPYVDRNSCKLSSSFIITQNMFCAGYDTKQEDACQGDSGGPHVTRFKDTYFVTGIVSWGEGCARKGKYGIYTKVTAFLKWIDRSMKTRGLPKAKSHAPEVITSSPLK", "experiment": "Inhibition of Factor-10a (unknown origin) using CH3SO2-D-CHA-Gly-Arg-AMC-AcOH substrate assessed as residual activity at 10 uM incubated for 15 mins prior to substrate addition measured for 2 hrs", "procedure,_shortened": "as §2"}, "[9]": {"target": "T1, Neutrophil elastase (Homo sapiens)", "details": "10 uM", "remark": "listed apart in the source"}, "[10]": {"target": "Stromelysin-2 (Homo sapiens) (UniProt P09238)", "sequence (P09238 99-476 limits assumed)": "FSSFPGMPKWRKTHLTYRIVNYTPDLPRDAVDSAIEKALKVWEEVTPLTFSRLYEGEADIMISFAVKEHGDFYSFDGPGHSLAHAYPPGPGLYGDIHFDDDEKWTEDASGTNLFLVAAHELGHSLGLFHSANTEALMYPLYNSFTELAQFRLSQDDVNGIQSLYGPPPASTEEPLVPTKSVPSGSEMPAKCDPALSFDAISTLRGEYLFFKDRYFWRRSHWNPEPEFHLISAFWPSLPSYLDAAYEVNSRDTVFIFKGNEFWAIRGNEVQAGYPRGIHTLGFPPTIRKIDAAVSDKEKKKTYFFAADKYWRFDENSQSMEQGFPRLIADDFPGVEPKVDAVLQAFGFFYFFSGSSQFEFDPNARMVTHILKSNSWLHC", "experiment": "Inhibition of MMP10 (unknown origin) using (5-FAM/QXLTM) FRET peptide substrate assessed as residual activity at 10 uM incubated for 15 mins prior to substrate addition measured for 2 hrs", "procedure,_shortened": "as §2"}, "[11]": {"target": "Cathepsin Z (Homo sapiens) (UniProt Q9UBR2)", "sequence (Q9UBR2 whole entry)": "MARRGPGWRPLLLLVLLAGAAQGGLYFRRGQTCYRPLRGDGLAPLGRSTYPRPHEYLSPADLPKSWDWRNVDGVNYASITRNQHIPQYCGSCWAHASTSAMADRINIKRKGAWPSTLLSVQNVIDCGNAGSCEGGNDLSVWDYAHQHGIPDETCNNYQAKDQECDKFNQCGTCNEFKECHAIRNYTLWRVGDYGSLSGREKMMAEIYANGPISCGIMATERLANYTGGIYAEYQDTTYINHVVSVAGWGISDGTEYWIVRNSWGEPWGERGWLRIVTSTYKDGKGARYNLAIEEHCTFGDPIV", "experiment": "Inhibition of Cathepsin X/Z (unknown origin) using MCA-RPPGFSAFK(Dnp) substrate assessed as residual activity at 10 uM incubated for 15 mins prior to substrate addition measured for 2 hrs", "procedure,_shortened": "as §2"}, "[12]": {"target": "Tryptase beta-2 (Homo sapiens) (UniProt P20231)", "sequence (P20231 whole entry, looked up)": "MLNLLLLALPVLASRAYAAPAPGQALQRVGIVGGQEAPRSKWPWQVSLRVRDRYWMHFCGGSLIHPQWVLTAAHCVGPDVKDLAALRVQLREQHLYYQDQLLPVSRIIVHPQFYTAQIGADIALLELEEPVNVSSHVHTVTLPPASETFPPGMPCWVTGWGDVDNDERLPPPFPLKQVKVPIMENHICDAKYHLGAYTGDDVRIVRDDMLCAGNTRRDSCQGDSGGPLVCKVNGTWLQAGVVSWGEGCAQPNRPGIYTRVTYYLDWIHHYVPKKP", "experiment": "Inhibition of Tryptase beta2 (unknown origin) using Z-GPR-AMC substrate assessed as residual activity at 10 uM incubated for 15 mins prior to substrate addition measured for 2 hrs"}, "[13]": {"target": "Plasma kallikrein (Homo sapiens) (UniProt P03952)", "sequence (P03952 20-390 limits assumed)": "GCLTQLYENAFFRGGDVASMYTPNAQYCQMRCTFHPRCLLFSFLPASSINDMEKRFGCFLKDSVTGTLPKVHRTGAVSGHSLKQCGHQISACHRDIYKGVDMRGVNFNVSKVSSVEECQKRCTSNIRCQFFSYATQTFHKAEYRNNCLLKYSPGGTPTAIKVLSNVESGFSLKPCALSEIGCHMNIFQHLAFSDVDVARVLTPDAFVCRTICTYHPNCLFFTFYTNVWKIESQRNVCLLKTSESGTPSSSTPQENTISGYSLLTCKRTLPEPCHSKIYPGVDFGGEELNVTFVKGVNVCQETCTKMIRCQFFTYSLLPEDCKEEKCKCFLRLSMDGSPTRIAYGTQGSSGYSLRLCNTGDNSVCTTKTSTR", "sequence (P03952 391-638 limits assumed)": "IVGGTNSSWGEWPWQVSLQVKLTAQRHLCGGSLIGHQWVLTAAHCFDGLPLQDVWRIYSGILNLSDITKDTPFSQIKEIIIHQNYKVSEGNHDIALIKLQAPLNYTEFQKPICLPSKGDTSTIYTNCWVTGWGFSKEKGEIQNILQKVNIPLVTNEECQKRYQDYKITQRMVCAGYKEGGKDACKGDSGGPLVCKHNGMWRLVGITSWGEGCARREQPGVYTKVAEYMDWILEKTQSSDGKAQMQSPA", "experiment": "Inhibition of Plasma Kallikrein (unknown origin) using Z-FR-AMC substrate assessed as residual activity at 10 uM incubated for 15 mins prior to substrate addition measured for 2 hrs", "procedure,_shortened": "as §1"}, "[14]": {"target": "Tryptase gamma (Homo sapiens, UniProt Q9NRR2)", "sequence (Q9NRR2 38-321 limits assumed, other chains not shown)": "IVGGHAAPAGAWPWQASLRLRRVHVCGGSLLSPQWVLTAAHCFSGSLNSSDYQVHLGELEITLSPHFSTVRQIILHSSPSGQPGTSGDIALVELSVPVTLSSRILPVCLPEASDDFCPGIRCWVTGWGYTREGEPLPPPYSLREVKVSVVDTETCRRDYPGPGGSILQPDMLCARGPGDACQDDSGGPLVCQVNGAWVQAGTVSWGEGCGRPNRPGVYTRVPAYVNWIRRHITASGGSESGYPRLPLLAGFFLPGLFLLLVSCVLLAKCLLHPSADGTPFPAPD", "experiment": "Inhibition of Tryptase gamma1 (unknown origin) using Z-GPR-AMC substrate assessed as residual activity at 10 uM incubated for 15 mins prior to substrate addition measured for 2 hrs", "procedure,_shortened": "as §1"}, "[15]": {"target": "Coagulation factor VII (Homo sapiens) (UniProt P08709)", "sequence (P08709 61-212 limits assumed)": "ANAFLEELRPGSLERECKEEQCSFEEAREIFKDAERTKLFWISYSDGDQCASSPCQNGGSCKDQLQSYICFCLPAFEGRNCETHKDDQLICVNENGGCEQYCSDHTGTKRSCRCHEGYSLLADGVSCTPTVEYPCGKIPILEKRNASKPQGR", "sequence (P08709 213-466 limits assumed)": "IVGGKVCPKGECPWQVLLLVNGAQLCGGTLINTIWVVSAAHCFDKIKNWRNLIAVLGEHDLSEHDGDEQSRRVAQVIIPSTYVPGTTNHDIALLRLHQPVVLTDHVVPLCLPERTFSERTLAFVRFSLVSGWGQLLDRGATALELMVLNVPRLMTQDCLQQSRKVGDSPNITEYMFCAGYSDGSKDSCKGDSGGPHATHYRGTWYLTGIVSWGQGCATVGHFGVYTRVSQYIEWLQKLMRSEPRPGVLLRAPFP", "experiment": "Inhibition of Factor-7a (unknown origin) using Z-VVR-AMC substrate assessed as residual activity at 10 uM incubated for 15 mins prior to substrate addition measured for 2 hrs", "procedure,_shortened": "as §2"}, "[16]": {"target": "Caspase-10 (Homo sapiens) (UniProt Q92851)", "sequence (Q92851 220-415 limits assumed)": "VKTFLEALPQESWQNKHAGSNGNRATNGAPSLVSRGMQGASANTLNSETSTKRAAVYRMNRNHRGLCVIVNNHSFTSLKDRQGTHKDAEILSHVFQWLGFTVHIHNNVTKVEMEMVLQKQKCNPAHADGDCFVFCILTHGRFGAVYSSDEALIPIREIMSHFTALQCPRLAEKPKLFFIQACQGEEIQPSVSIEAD", "sequence (Q92851 416-521 limits assumed)": "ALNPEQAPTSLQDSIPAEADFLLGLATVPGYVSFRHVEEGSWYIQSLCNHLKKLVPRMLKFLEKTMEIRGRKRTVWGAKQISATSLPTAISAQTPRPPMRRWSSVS", "experiment": "Inhibition of Caspase 10 (unknown origin) using Ac-LEHD-AMC substrate assessed as residual activity at 10 uM incubated for 15 mins prior to substrate addition measured for 2 hrs", "procedure,_shortened": "as §2"}, "[17]": {"target": "Cathepsin S (Homo sapiens) (UniProt P25774)", "sequence (P25774 115-331 limits assumed)": "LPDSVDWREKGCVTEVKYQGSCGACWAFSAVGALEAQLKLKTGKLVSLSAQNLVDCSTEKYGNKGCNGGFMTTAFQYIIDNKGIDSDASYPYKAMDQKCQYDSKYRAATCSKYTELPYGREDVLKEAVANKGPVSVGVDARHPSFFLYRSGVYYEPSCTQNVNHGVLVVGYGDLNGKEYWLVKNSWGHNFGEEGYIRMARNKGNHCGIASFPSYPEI", "experiment": "Inhibition of Cathepsin S (unknown origin) using Z-FR-AMC substrate assessed as residual activity at 10 uM incubated for 15 mins prior to substrate addition measured for 2 hrs", "procedure,_shortened": "as §2"}, "[18]": {"target": "T1, Neutrophil elastase (Homo sapiens)", "details": "10 uM", "remark": "listed apart in the source"}, "[19]": {"target": "T1, Neutrophil elastase (Homo sapiens)", "details": "10 uM", "remark": "listed apart in the source"}, "[20]": {"species_on_record": "Homo sapiens", "experiment": "Inhibition of Thrombin alpha (unknown origin) using H-D-CHA -Ala-Arg-AMC.2AcOH substrate assessed as residual activity at 10 uM incubated for 15 mins prior to substrate addition measured for 2 hrs", "procedure,_shortened": "as §1"}}, "note": "Active and inactive are the calls of the source. No cut-off for these calls is given here.", "data": [{"smiles": "C/C=C1\\NC(=O)[C@@H](NC(=O)[C@@H](NC(=O)[C@@H](COS(=O)(=O)[O-])OC)C(C)C)[C@@H](C)OC(=O)[C@H]([C@H](C)CC)NC(=O)[C@H](Cc2ccccc2)N(C)C(=O)[C@H](Cc2ccccc2)N2C(=O)[C@H](CC[C@H]2O)NC1=O.[Na+]", "note": "[Symplostatin 5]", "values": [{"measurement": "pIC50", "setting": "[1]", "value": "> 5"}, {"measurement": "Activity", "setting": "[2]", "value": 100, "unit": "%"}, {"measurement": "inhibition", "setting": "[3]", "value": "inactive"}, {"measurement": "Activity", "setting": "[4]", "value": 100, "unit": "%"}, {"measurement": "inhibition", "setting": "[5]", "value": "Active"}, {"measurement": "Activity", "setting": "[6]", "value": 100, "unit": "%"}, {"measurement": "inhibition", "setting": "[7]", "value": "Active"}, {"measurement": "Activity", "setting": "[8]", "value": 100, "unit": "%"}, {"measurement": "inhibition", "setting": "[9]", "value": "Active"}, {"measurement": "Activity", "setting": "[10]", "value": 100, "unit": "%"}, {"measurement": "Activity", "setting": "[11]", "value": 100, "unit": "%"}, {"measurement": "Activity", "setting": "[12]", "value": 100, "unit": "%"}, {"measurement": "Activity", "setting": "[13]", "value": 50, "unit": "%"}, {"measurement": "Activity", "setting": "[14]", "value": 100, "unit": "%"}, {"measurement": "Activity", "setting": "[15]", "value": 100, "unit": "%"}, {"measurement": "Activity", "setting": "[16]", "value": 100, "unit": "%"}, {"measurement": "Activity", "setting": "[17]", "value": 100, "unit": "%"}, {"measurement": "inhibition", "setting": "[18]", "value": "Active"}, {"measurement": "inhibition", "setting": "[19]", "value": "Active"}, {"measurement": "Activity", "setting": "[20]", "value": 100, "unit": "%"}]}]}
